Screening data as filed in PubChem BioAssay.
bIAP inhibitor: bovine intestinal alkaline phosphatase inhibitors, primary screen, selectivity assay for TNAP inhibitor project, biochemical, bovine IAP, CDP-star luminescence; alkaline phosphatase, intestinal [Bos taurus]; purified bovine IAP, 30 min; inhibition, % at 20 µM; 190,000 tested, under 10 active; AID 1019, 2008;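 active = over 50% inhibition of intestinal alkaline phosphatase at 20 µM in the single-dose screen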
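test system = bovine IAP enzyme | medium = DEA buffer 100 mM, pH 9.8, with MgCl2 1.0 mM, ZnCl2 0.02 mM | detection = luminescence | dosing = single compound dose of 20 µM, 2% DMSO final | incubation = 30 min reaction at room temperature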
hIAP inh: human IAP inhibitors, primary screen, biochemical, luminescence, uHTS | Intestinal-type alkaline phosphatase (Homo sapiens), P09923 | hit rate 0.12% among 330,000 | inhibition, % at 10 µM | purified IAP, CDP-Star luminescence, 30 min;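 active = inhibition reaching a set limit with compound at 10 µM in the primary screen, cut at about 35% in these data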
Target sequence (P09923 whole entry, looked up): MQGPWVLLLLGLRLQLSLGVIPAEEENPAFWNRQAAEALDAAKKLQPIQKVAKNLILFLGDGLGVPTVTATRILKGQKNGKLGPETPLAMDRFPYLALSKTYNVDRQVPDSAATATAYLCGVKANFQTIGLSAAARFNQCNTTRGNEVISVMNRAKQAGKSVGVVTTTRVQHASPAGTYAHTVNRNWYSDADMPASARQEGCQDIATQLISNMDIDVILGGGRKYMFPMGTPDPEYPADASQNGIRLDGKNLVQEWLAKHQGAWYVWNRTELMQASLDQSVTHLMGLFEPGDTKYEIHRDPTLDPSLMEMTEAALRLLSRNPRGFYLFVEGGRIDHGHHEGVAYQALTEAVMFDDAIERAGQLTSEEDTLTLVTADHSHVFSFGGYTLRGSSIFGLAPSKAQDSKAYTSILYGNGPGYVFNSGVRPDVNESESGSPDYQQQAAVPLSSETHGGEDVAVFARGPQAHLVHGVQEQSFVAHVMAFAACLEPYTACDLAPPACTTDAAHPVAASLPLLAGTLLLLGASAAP
hIAP act: human IAP activators, primary screen, biochemical, luminescence, uHTS; purified human IAP, CDP-Star luminescence, 30 min; hits give high values; 1 = vehicle-only enzyme, 0 = enzyme-free background; activation factor at 10 µM; hit rate 0.16% among 330,000;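 active = activation factor of the enzyme at least 2-fold when tested at 20 µM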
mIAP inh: inhibitors of mouse IAP, primary screen, biochemical, luminescence, uHTS. intestinal alkaline phosphatase [Mus musculus]. inhibition, % at 10 µM. purified mouse IAP, CDP-Star luminescence, 30 min. hit rate 0.2% among 330,000. AID 2806, 2010;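 active = inhibition of at least 40% at 10 µM in the primary screen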
bIAP activator: bovine intestinal alkaline phosphatase activators, primary screen, biochemical, bovine IAP, CDP-star luminescence | alkaline phosphatase, intestinal [Bos taurus] | purified bovine IAP, 30 min; hits give high values; fold of DMSO-control signal, blank-subtracted | activation factor at 20 µM | hit rate 0.17% among 200,000;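 active = activation factor of 2 or more at 20 µM, a signal rise over negative controls twice the positive control's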
mIAP act: activators of mouse IAP, primary screen, biochemical, luminescence, uHTS | muIAP, CDP-Star luminescence, 30 min; hits give high values; 1 = vehicle-only enzyme signal, 0 = enzyme-free wells | activation factor at 10 µM | intestinal alkaline phosphatase [Mus musculus] | hit rate 0.24% among 330,000;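 active = activation factor of at least 2 at 20 µM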
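Assay system: mouse IAP enzyme; reagent: chemiluminescent substrate CDP-Star; dosing: test compounds delivered from DMSO solution; schedule: 30 min at room temperature; measured by: luminescence from enzymatic CDP-Star hydrolysis; controls: DMSO-only wells and no-enzyme negative control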
Numbers stand for hits; i = inactive; nt = no result given. A selection: hits, their analogues and other compounds. The true share with any hit is near 0.77%.

SMILES	bIAP inhibitor	hIAP inh	hIAP act	mIAP inh	bIAP activator	mIAP act
Cc1c(CCOC(=O)CC23CC4CC(CC(C)(C4)C2)C3)sc[n+]1CC(=O)c1ccccc1	i	i	i	i	i	i
CCCCCOc1ccc(CSCCNC(=S)Nc2ccccc2)cc1	i	i	i	i	i	2.5
COc1cc(/C=C(\C#N)C(=O)Nc2cccc3ncccc23)ccc1O	i	42	i	i	i	i
CC(C)(C)n1nc2c(c1NC(=O)c1ccc(Br)o1)CS(=O)C2 (stereo not given)	i	i	i	i	2.6	i
Cc1ccccc1NC(=S)NCc1ccc(F)cc1	nt	i	i	i	nt	i
CC[C@@]1(C(=O)OC)N[C@H](CN(C)C(=O)Nc2ccc(C)cc2)[C@@H]2C(=O)N(C)C(=O)[C@@H]21	nt	i	i	i	nt	i
CCC(C)(C)NC(=O)C(c1cccs1)N(C(=O)c1ccn[nH]1)c1ccccc1 (stereo not given)	i	i	i	i	2.3	i
S=C(NCc1ccco1)Nc1ccc(Cl)c(Cl)c1	i	i	i	i	i	2.3
O=C(Nc1cc(-c2ccccc2)[nH]n1)c1ccccc1F	nt	i	i	i	nt	i
COC(=O)c1[nH]c2ccccc2c1NC(=O)CN1CCCCCC1	i	i	i	i	i	i
Cn1cc(/C=C(\NC(=O)c2ccccc2Cl)C(=O)NCCCN2CCOCC2)c2ccccc21	nt	i	i	i	nt	i
CCOc1ccc2nc(NCCNC(=O)Nc3cccc(C)c3)c(C#N)cc2c1	i	i	i	i	i	2.15
Cc1ccc(-n2ncc3c(=O)n(CC(N)=O)cnc32)cc1C	nt	i	i	i	nt	i
COc1ccc(CNC(=O)NCc2ccc(OC)c(OC)c2)cc1OC	i	i	i	i	i	i
Cc1nc2cc(NCc3nc4ccccc4n3Cc3ccccc3)ccc2n1C	i	i	i	i	i	i
Cc1ccccc1OCC(=O)OCC(=O)NCC1CCCCC1	nt	i	i	i	nt	i
CCCN(CCC)CCCNC(=O)CN1C(=O)CSc2ccc(S(=O)(=O)N3CCOCC3)cc21	i	i	i	i	i	i
O=C(CSc1nnc(-c2ccc3c(c2)OCO3)o1)Nc1c(F)cccc1F	nt	i	i	54.9	nt	i
COc1ccc(-n2cc(CNCCc3ncc(C)[nH]3)c(-c3ccccc3Cl)n2)cc1	i	i	i	i	2.4	i
Cn1c(-c2ccc3c(c2)OCO3)cnc1NCc1ccc(Cl)cc1	i	i	i	i	6.4	i
O=C(Cc1ccc(Cl)cc1)Nc1cccc(S(=O)(=O)N2CCCCC2)c1	nt	i	i	i	nt	2.1
CC(C)N1CC(O)=C(c2nc3ccccc3[nH]2)C1=N	i	i	i	i	2.2	i
CCOC(=O)c1cnc(SCC(=O)c2ccc(C)cc2)nc1N	i	i	i	i	i	i
CC(C)CCn1nc(C(=O)Nc2nc3c(s2)CCCC3)c2ccccc2c1=O	i	i	i	i	i	i
O=C(Nc1ccccc1)Nc1nc(-c2ccccc2)cs1	nt	i	i	i	nt	i
SMILES	bIAP inhibitor	hIAP inh	hIAP act	mIAP inh	bIAP activator	mIAP act
COc1cc(NC(=O)CN(c2cc(C)cc(C)c2)S(=O)(=O)c2c(C)noc2C)cc(OC)c1	i	i	i	i	i	2.98
O=C(Nc1ccc(F)cc1)C1CCCCC1	i	i	i	i	i	i
CC(C)N(Cc1nc2ccccc2[nH]1)C(C)C	i	i	i	i	i	i
COc1ccc(Cl)c(N2CCN(CCCNC(=O)Nc3ccc(C)cc3)CC2)c1	i	i	i	i	2.2	i
Cc1nnsc1C(=O)N/N=C/c1ccccc1	i	i	i	i	5.5	i
COC(=O)C1(C)NC(c2cccs2)C2C(=O)N(c3ccc(F)cc3)C(=O)C21 (stereo not given)	i	i	i	i	i	i
CC(C)(C)OC(=O)NCCCC[C@H](NC(=O)c1nc[nH]c1C(=O)NCc1ccccc1)C(=O)OC(C)(C)C	i	i	i	i	i	i
CC(C)c1ccc(NC(=S)NC2CCCCCC2)cc1	i	i	i	i	i	3.2
COc1ccc(CCNC(=S)NCc2ccc(Cl)c(Cl)c2)cc1OC	i	i	i	i	i	2
CCN1C(=O)[C@H]2[C@@H](c3ccc(C)cc3)N3C(=O)N(c4cccc(F)c4)C(=O)[C@@]3(Cc3ccc(Cl)cc3)[C@H]2C1=O	nt	i	i	i	nt	i
O=C1NC(=S)S/C1=C\c1coc2ccc(O)cc2c1=O	nt	i	i	46	nt	i
CCOC(=O)c1ccc(N2CCN(c3ccc(F)cc3)CC2)c(NC(=O)Nc2cccc(OC)c2)c1	i	i	i	i	i	2.8
CCOC(=O)N1CCC(NC(=O)c2ccc3c(c2)N(Cc2ccccc2)CCS3)CC1	i	i	i	i	2.5	i
C=C(C)c1cccc(C(C)(C)NC(=O)NCCCn2ccnc2)c1	i	i	i	i	2.3	i
COc1ccc(N2CCN(C(=O)CCC(=O)NNc3nc4ccccc4c4nc(C)nn34)CC2)cc1	nt	i	i	i	nt	i
Cc1oc2ccc(O)cc2c1C(=O)c1ccc([N+](=O)[O-])cc1	i	i	i	i	i	i
Cc1nn(C)cc1CN(C)Cc1ccc(OCC(O)CN2CCCCC2)cc1 (stereo not given)	i	i	i	i	i	i
CCCCOc1ccc(CSCCNC(=S)Nc2ccccc2)cc1	i	i	i	i	i	i
C=CCN=C(NC#N)SCC(=O)NCc1ccccc1	i	i	i	i	2.2	i
Cc1csc2c(N3CCN(C(=O)Nc4ccc(Cl)c(Cl)c4)CC3)ncnc12	nt	i	i	i	nt	2.4
O=C(Nc1ccc(Cl)cc1)NC1(C(=O)NCCCN2CCOCC2)CCCCC1	i	i	i	i	2.8	i
CCc1ccc(NC(=O)C2CCN(S(=O)(=O)c3ccc4c(c3)CC(C)N4C(C)=O)CC2)cc1 (stereo not given)	nt	i	i	i	nt	2.13
CCOc1ccc(NC(=O)CSc2nnc(-c3ccco3)n2N)cc1	nt	i	i	i	nt	i
